Reference: the RNAGym collection of RNA variant scans (doi:10.1126/science.aae0568)
Variants at the floor of the assay were thinned out.

B1: tRNA (parent)
chain: GUUCCGUUGGCGUAAUGGUAACGCGUCUCCCUCCUAAGGAGAAGACUGCGGGUUCGAGUCCCGUACGGAACG

Variants of: B1
Assay: yeast fitness relative to wild type (ratio to wild type); higher = fitter; tRNA-Arg(CCU), competitive growth, 37 C, YPD
Method in brief: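 Amplicons of the tRNA-Arg(CCU) gene were sequenced, 100-nucleotide paired-end, from the start population and from each end population of a pooled yeast competition. The competition, in six parallel replicates, lasted 24 hours in YPD at 37°C. Fitness relative to wild type was calculated from changes in genotype frequencies. Genotypes had to have ≥ 100 starting reads, and estimates < 0.5 were set to 0.5.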

Point of comparison: U2C, yeast fitness 1. Against it:
- U2A C46U — higher, 1.06
- U2A C46U A65G — lower, 0.592
- U2A C49U — lower, 0.981
- U2A C49U C62U — lower, 0.522
- U2A C55A — lower, 0.714
- U2A C55A A69U — lower, ≤ 0.5
- U2A C55U — lower, 0.661
- U2A C61U — lower, 0.768
- U2A C61U A70G — lower, 0.571
- U2A C66G — lower, 0.715
- U2A C66U — lower, 0.739
- U2A G6A — lower, 0.775
- U2A G6A C11U C31G A69U — lower, ≤ 0.5
- U2A G6A U16C U28A G50A — lower, ≤ 0.5
- U2A G6A U28G — lower, ≤ 0.5
- U2A G6C A37U — lower, ≤ 0.5
- U2A G6C C29A U59G — lower, 0.603
- U2A G6C G38A G68A — lower, ≤ 0.5
- U2A G6C U7C A15U U35C G41A C60A A65U A69G — lower, ≤ 0.5
- U2A G6C U7C G12A C30A G44A C66A — lower, ≤ 0.5
- U2A G9A A20C C24U — lower, ≤ 0.5
- U2A G9A A20C C24U C61G — lower, ≤ 0.5
- U2A G9A A37G G58A — lower, ≤ 0.5
- U2A G9A A70C — lower, 0.568
- U2A G9A C11U G51C C55U A69C A70U — lower, ≤ 0.5
- U2A G9A C33A G68A — lower, ≤ 0.5
- U2A G9A C49A — lower, ≤ 0.5
- U2A G9A G23A C29G — lower, ≤ 0.5
- U2A G9A U13A C24A — lower, ≤ 0.5
- U2A G9C A14C C34U C60G — lower, 0.551
- U2A G9C G50A U64A — lower, ≤ 0.5
- U2A G9C U13A A15G C33A A37U G50C C61U — lower, 0.58
- U2A G9C U16G U32G G52A G63C — lower, ≤ 0.5
- U2A G9C U16G U32G U47A A57C C62U — lower, ≤ 0.5
- U2A G9C U35A A36G — lower, ≤ 0.5
- U2A G10A A20G U35C — lower, ≤ 0.5
- U2A G10A A20U C22G G44C C61G — lower, 0.502
- U2A G10A G17C U35C C55G — lower, ≤ 0.5
- U2A G10A U35C — lower, ≤ 0.5
- U2A G10C C27G G39U G50C G58A — lower, ≤ 0.5
- U2A G12A A21C — lower, 0.515
- U2A G12C C34G A65U — lower, ≤ 0.5
- U2A G17A A45G — lower, 0.587
- U2A G17C C46U U59A — lower, ≤ 0.5
- U2A G18C — lower, 0.592
- U2A G23A C29G — lower, 0.666
- U2A G23A C29G C49U — lower, 0.575
- U2A G23A G68U — lower, ≤ 0.5
- U2A G23C C27U C31G A42C C61U — lower, ≤ 0.5
- U2A G23C C31U — lower, ≤ 0.5
- U2A G25A A70U — lower, 0.695
- U2A G25A U32C — lower, 0.903
- U2A G25C A45U — lower, 0.585
- U2A G25C A70G — lower, 0.568
- U2A G38C — lower, 0.635
- U2A G38C A40C C49U — lower, 0.527
- U2A G38C G44C A69U — lower, ≤ 0.5
- U2A G39C A70G — lower, ≤ 0.5
- U2A G41A — lower, 0.773
- U2A G41A C66U — lower, ≤ 0.5
- U2A G41C G50C — lower, ≤ 0.5
- U2A G41C G50C C62G C66G — lower, ≤ 0.5
- U2A G41C U59A C61A C66U G68C — lower, ≤ 0.5
- U2A G48A — lower, 0.978
- U2A G48A A57U A65U C66A — lower, ≤ 0.5
- U2A G48A G50C U59C C60A — lower, ≤ 0.5
- U2A G48C G50A — lower, 0.732
- U2A G50C C55G C62G — lower, ≤ 0.5
- U2A G52A C61A — lower, ≤ 0.5
- U2A G56A — lower, 0.898
- U2A G67U — lower, 0.824
- U2A G68A — lower, 0.825
- U2A U3A G51A C61G — lower, 0.513
- U2A U3A G63C — lower, ≤ 0.5
- U2A U3A U7A A57G — lower, ≤ 0.5
- U2A U3A U16C C24U A69U — lower, ≤ 0.5
- U2A U3C C4U C61A G67C — lower, 0.59
- U2A U3C C24G C33G C66U — lower, ≤ 0.5
- U2A U3C G6A U26C G56A — lower, ≤ 0.5
- U2A U3C G18C A69U — lower, ≤ 0.5
- U2A U3C G18C C29G U54A — lower, ≤ 0.5
- U2A U3G A36U — lower, ≤ 0.5
- U2A U3G C11A G12A U16C C22G C62U — lower, ≤ 0.5
- U2A U3G C29G C30G C46A — lower, ≤ 0.5
- U2A U3G C29G C30G C46G — lower, 0.612
- U2A U3G C34U — lower, ≤ 0.5
- U2A U7A — lower, 0.666
- U2A U7A A15U G56A — lower, ≤ 0.5
- U2A U7A U54A — lower, ≤ 0.5
- U2A U7C G41A A42C G50C A70G — lower, ≤ 0.5
- U2A U7G A42G A45U G52A U64C A69U — lower, ≤ 0.5
- U2A U8A — lower, 0.811
- U2A U8A A42U G52C — lower, ≤ 0.5
- U2A U8A C33U A43U — lower, ≤ 0.5
- U2A U8A C34A A65U — lower, ≤ 0.5
- U2A U8C — higher, 1.01
- U2A U8C A15G — lower, 0.667
- U2A U8C A42U — lower, 0.64
- U2A U8C G23A C29G — lower, ≤ 0.5
- U2A U13A A20C G44C C66U — lower, ≤ 0.5
- U2A U13A U35G — lower, ≤ 0.5
- U2A U13A U35G U64A A65C — lower, ≤ 0.5
- U2A U13G U28A A36U A45U A57G — lower, 0.59
- U2A U13G U28A A36U G56A C62G U64G — lower, ≤ 0.5
- U2A U16A C55G C60A — lower, ≤ 0.5
- U2A U16A G56C A57G — lower, ≤ 0.5
- U2A U16C A45C — lower, 0.651
- U2A U16C C30A A43C — lower, ≤ 0.5
- U2A U16C C30A G56A G68C — lower, 0.541
- U2A U16C U28A G50A — lower, ≤ 0.5
- U2A U16G A43C U54G — lower, ≤ 0.5
- U2A U16G A69C — lower, 0.85
- U2A U16G C66A — lower, 0.625
- U2A U16G C66G G68C — lower, ≤ 0.5
- U2A U16G G18C — lower, 0.614
- U2A U19A A20C G25A U26A — lower, ≤ 0.5
- U2A U19A A20C U26A A43G — lower, ≤ 0.5
- U2A U19C — lower, 0.867
- U2A U19G A20U U64C — lower, ≤ 0.5
- U2A U19G A65U — lower, 0.644
- U2A U19G A70U — lower, 0.68
- U2A U19G C29G — lower, ≤ 0.5
- U2A U26A — higher, 1.06
- U2A U26C C33G A42C C49G G58C C62G — lower, ≤ 0.5
- U2A U26C C55U — lower, ≤ 0.5
- U2A U28A A37C C66U — lower, ≤ 0.5
- U2A U28A A37C G58C A69G — lower, ≤ 0.5
- U2A U28A C55G — lower, ≤ 0.5
- U2A U28C — lower, 0.835
- U2A U28C C49U C62G — lower, ≤ 0.5
- U2A U28C G39A G68A — lower, ≤ 0.5
- U2A U28C G41C U54A G67U — lower, ≤ 0.5
- U2A U32A A65U A69C — lower, ≤ 0.5
- U2A U32A A69C — lower, 0.612
- U2A U32C A57G — lower, 0.652
- U2A U47A — lower, 0.851
- U2A U47A A65C — lower, ≤ 0.5
- U2A U47G C66U — lower, ≤ 0.5
- U2A U53G — lower, ≤ 0.5
- U2A U54C — lower, 0.932
- U2A U64C — lower, 0.938
- U2C A14C G39A A57U — lower, ≤ 0.5
- U2C A14C U19A — lower, 0.595
- U2C A14C U35C — lower, ≤ 0.5
- U2C A14G C29A C33G C66A — lower, ≤ 0.5
- U2C A14G C31G G58A — lower, ≤ 0.5
- U2C A14G G18A C33U C34U G39C — lower, ≤ 0.5
- U2C A14G G18A U32A A45C A69C — lower, ≤ 0.5
- U2C A14G G18A U32A G44A A65C — lower, 0.539
- U2C A14G G18A U32A U59A — lower, ≤ 0.5
- U2C A14G U47G — lower, 0.593
- U2C A14U — lower, 0.764
- U2C A14U A15G C30U C34U G51C C55U — lower, 0.596
- U2C A14U C29U — lower, 0.626
- U2C A14U G18C C33G G52A — lower, ≤ 0.5
- U2C A14U U47A C61G A70G — lower, ≤ 0.5
- U2C A15C C24A G41C G68A — lower, ≤ 0.5
- U2C A15C C29U — lower, ≤ 0.5
- U2C A15C C60A — lower, ≤ 0.5
- U2C A15C U19C C22G U59C C60G — lower, ≤ 0.5
- U2C A15U A20U A69U — lower, ≤ 0.5
- U2C A15U C30G C55U — lower, 0.666
- U2C A15U U16A — lower, 0.62
- U2C A20C G68A — lower, 0.614
- U2C A20U — lower, 0.91
- U2C A20U C62U — lower, 0.571
